Source: ChEMBL document CHEMBL1137547, “Synthesis and antifungal activities of novel 2-aminotetralin derivatives” (2007)
Converted amounts (≈) assume the structure as drawn.

Experiments:
Format in all cases: functional
[1] = test system: Candida albicans; test: Antifungal activity against fluconazole-resistant Candida albicans 25 after 24 hrs
Method in brief: (§1)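 Broth serial dilution MIC per NCCLS in 96-well format; medium RPMI 1640 buffered with 0.165 M MOPS; compounds dissolved in DMSO and serially diluted in medium; clinical C. albicans isolates incubated at 35 °C, read at 24 h; MIC = lowest concentration giving turbidity […] inhibition relative to growth control; fluconazole and I-6 as control drugs.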

[2] = test system: Candida albicans; test: Antifungal activity against fluconazole-resistant Candida albicans 0511655 after 24 hrs; method in brief: as §1
[3] = test system: Fonsecaea compacta; test: Antifungal activity against Fonsecaea compacta
Method in brief: (§2)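 NCCLS broth serial dilution in RPMI 1640 buffered with 0.165 M MOPS. Compounds were dissolved in DMSO and serially diluted in medium. Strains came from ATCC or clinical isolates. The growth MIC for filamentous fungi was read at 7 d, taken as the lowest concentration giving ≥80% turbidity inhibition versus the growth control.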

[4] = test system: Candida albicans; test: Antifungal activity against fluconazole-resistant Candida albicans 18 after 24 hrs; method in brief: as §1
[5] = test system: Trichophyton rubrum; test: Antifungal activity against Trichophyton rubrum
Method in brief: (§3)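 Dermatophytes were tested by NCCLS serial dilution in RPMI 1640 with 0.165 M MOPS and incubated at 28 °C. Compounds were dissolved in DMSO and diluted in medium. Strains came from ATCC or clinical isolates. The MIC was read at 7 d as the lowest concentration reducing turbidity by ≥80% relative to the drug-free control.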

[6] = test system: Candida albicans; test: Antifungal activity against fluconazole-resistant Candida albicans 01010 after 24 hrs; method in brief: as §1
[7] = test system: Microsporum; test: Antifungal activity against Microsporum gypseum; method in brief: as §3
[8] = test system: Cryptococcus neoformans; test: Antifungal activity against Cryptococcus neoformans after 72 hrs
Method in brief: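 Cryptococcus neoformans was tested by NCCLS serial dilution in MOPS-buffered (0.165 M) RPMI 1640 at 35 °C. Compounds were dissolved in DMSO and diluted in medium. The MIC was read at 72 h as the lowest concentration giving turbidity inhibition of ≥80% relative to the growth control.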

[9] = test system: Candida parapsilosis; test: Antifungal activity against Candida parapsilosis after 24 hrs; settings: Lodderomyces parapsilosis
Method in brief: (§4)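 Candida yeasts were tested by NCCLS microdilution in RPMI 1640 buffered with 0.165 M MOPS and incubated at 35 °C. Compounds were dissolved in DMSO and serially diluted in medium. Isolates came from ATCC or the clinic. The MIC was read at 24 h as the lowest concentration achieving ≥80% growth inhibition versus the control.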

[10] = test system: Aspergillus fumigatus; test: Antifungal activity against Aspergillus fumigatus; method in brief: as §2
[11] = test system: Candida albicans; test: Antifungal activity against Candida albicans after 24 hrs; method in brief: as §4

Row | Structure (SMILES) | MIC [1] [µM] | MIC [2] [µM] | MIC [3] [µM] | MIC [4] [µM] | MIC [5] [µM] | MIC [6] [µM] | MIC [7] [µM] | MIC [8] [µM] | MIC [9] [µM] | MIC [10] [µM] | MIC [11] [µM]
1 | CCCCCCCCCNC1CCc2cc(O)ccc2C1 (stereo not drawn) | 2 (≈ 0.579 µg/mL) | 4 (≈ 1.16 µg/mL) | 1 (≈ 0.289 µg/mL) | 4 (≈ 1.16 µg/mL) | 1 (≈ 0.289 µg/mL) | 4 (≈ 1.16 µg/mL) | 0.5 (≈ 0.145 µg/mL) | 0.5 (≈ 0.145 µg/mL) | 4 (≈ 1.16 µg/mL) | 32 (≈ 9.26 µg/mL) | 0.0625 (≈ 0.0181 µg/mL)
2 | CCC(C)n1ncn(-c2ccc(N3CCN(c4ccc(OCC5COC(Cn6cncn6)(c6ccc(Cl)cc6Cl)O5)cc4)CC3)cc2)c1=O (stereo not drawn) [ITRACONAZOLE] | > 64 | 64 (≈ 45.2 µg/mL) |  | > 64 |  | > 64 |  |  |  |  | 
3 | CCCCCCCCCCNC1CCc2cc(O)ccc2C1 (stereo not drawn) | 2 (≈ 0.607 µg/mL) | 2 (≈ 0.607 µg/mL) | 0.25 (≈ 0.0759 µg/mL) | 2 (≈ 0.607 µg/mL) | 0.0625 (≈ 0.019 µg/mL) | 4 (≈ 1.21 µg/mL) | 8 (≈ 2.43 µg/mL) | 1 (≈ 0.303 µg/mL) | 2 (≈ 0.607 µg/mL) | 16 (≈ 4.86 µg/mL) | 0.0625 (≈ 0.019 µg/mL)
4 | CCCCCCCCCCNC1CCc2cccc(O)c2C1 (stereo not drawn) | 4 (≈ 1.21 µg/mL) | 16 (≈ 4.86 µg/mL) | 64 (≈ 19.4 µg/mL) | 16 (≈ 4.86 µg/mL) | 8 (≈ 2.43 µg/mL) | 16 (≈ 4.86 µg/mL) | > 64 | 16 (≈ 4.86 µg/mL) | 16 (≈ 4.86 µg/mL) |  | 0.0625 (≈ 0.019 µg/mL)
5 | CCCCCCCCNC1CCc2cc(OC)ccc2C1 (stereo not drawn) | 8 (≈ 2.32 µg/mL) | 8 (≈ 2.32 µg/mL) | 8 (≈ 2.32 µg/mL) | 8 (≈ 2.32 µg/mL) | 8 (≈ 2.32 µg/mL) | 16 (≈ 4.63 µg/mL) | 8 (≈ 2.32 µg/mL) | 16 (≈ 4.63 µg/mL) | 16 (≈ 4.63 µg/mL) | > 64 | 0.0625 (≈ 0.0181 µg/mL)
6 | CN(C/C=C/C#CC(C)(C)C)Cc1cccc2ccccc12 [TERBINAFINE] | 4 (≈ 1.17 µg/mL) | 8 (≈ 2.33 µg/mL) |  | 8 (≈ 2.33 µg/mL) |  | 32 (≈ 9.33 µg/mL) |  |  |  |  | 
7 | CCCCCCCCCNC1CCc2c(cccc2OC)C1 (stereo not drawn) | 8 (≈ 2.43 µg/mL) | 16 (≈ 4.86 µg/mL) | 0.5 (≈ 0.152 µg/mL) | 16 (≈ 4.86 µg/mL) | 2 (≈ 0.607 µg/mL) | 16 (≈ 4.86 µg/mL) | 4 (≈ 1.21 µg/mL) | 2 (≈ 0.607 µg/mL) | 0.5 (≈ 0.152 µg/mL) | 8 (≈ 2.43 µg/mL) | 0.0625 (≈ 0.019 µg/mL)
8 | CCCCCCCCCCNC1CCc2c(O)cccc2C1 (stereo not drawn) | 32 (≈ 9.71 µg/mL) | 32 (≈ 9.71 µg/mL) | 1 (≈ 0.303 µg/mL) | 32 (≈ 9.71 µg/mL) | 4 (≈ 1.21 µg/mL) | 16 (≈ 4.86 µg/mL) | 1 (≈ 0.303 µg/mL) | 1 (≈ 0.303 µg/mL) | 32 (≈ 9.71 µg/mL) | > 64 | 0.0312 (≈ 0.00948 µg/mL)
9 | CCCCCCCCCCNC1CCc2c(cccc2OC)C1 (stereo not drawn) | 4 (≈ 1.27 µg/mL) | 8 (≈ 2.54 µg/mL) | 1 (≈ 0.318 µg/mL) | 4 (≈ 1.27 µg/mL) | 1 (≈ 0.318 µg/mL) | 8 (≈ 2.54 µg/mL) | 4 (≈ 1.27 µg/mL) | 1 (≈ 0.318 µg/mL) | 8 (≈ 2.54 µg/mL) | 16 (≈ 5.08 µg/mL) | 0.0312 (≈ 0.00992 µg/mL)
10 | C[C@@H]1[C@H](O)[C@@H](C)/C=C/C=C/C=C/C=C/C=C/C=C/C=C/[C@H](O[C@@H]2O[C@H](C)[C@@H](O)[C@H](N)[C@@H]2O)C[C@@H]2O[C@](O)(C[C@@H](O)C[C@@H](O)[C@H](O)CC[C@@H](O)C[C@@H](O)CC(=O)O[C@H]1C)C[C@H](O)[C@H]2C(=O)O [AMPHOTERICIN B] | 0.5 (≈ 0.462 µg/mL) | 0.25 (≈ 0.231 µg/mL) |  | 2 (≈ 1.85 µg/mL) |  | 0.64 (≈ 0.591 µg/mL) |  |  |  |  | 
11 | OC(Cn1cncn1)(Cn1cncn1)c1ccc(F)cc1F [FLUCONAZOLE] | > 64 | > 64 | 16 (≈ 4.9 µg/mL) | > 64 | 1 (≈ 0.306 µg/mL) | > 64 | 16 (≈ 4.9 µg/mL) | 2 (≈ 0.613 µg/mL) | 0.5 (≈ 0.153 µg/mL) | > 64 | 8 (≈ 2.45 µg/mL)
12 | CC(=O)N1CCN(c2ccc(OC[C@@H]3CO[C@@](Cn4ccnc4)(c4ccc(Cl)cc4Cl)O3)cc2)CC1 [KETOCONAZOLE] | 8 (≈ 4.25 µg/mL) | 8 (≈ 4.25 µg/mL) |  | 4 (≈ 2.13 µg/mL) |  | 8 (≈ 4.25 µg/mL) |  |  |  |  | 
